ChEMBL document CHEMBL1155540, “The discovery and SAR of indoline-3-carboxamides--a new series of 5-HT6 antagonists” (Bioorg Med Chem Lett, 2010)

Assays:
[1] = Plasma protein binding in rat; conditions: read-out: PPB (converted)
[2] = Clearance in Wistar rat at 1 mg/kg, iv; assay type: ADME, organism-based; design: dose 1 mg/kg, route intravenous; conditions: in vivo
Outline: (§1)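 Male Wistar rats dosed 1 mg/kg iv or 10 mg/kg po; vehicle 5% DMA / 95% saline. Plasma pharmacokinetic parameters derived and given as mean with SD.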

[3] = Intrinsic clearance in rat liver microsome measured per mg of protein; assay type: ADME; conditions: liver microsomes
[4] = Intrinsic clearance in human liver microsome measured per mg of protein; assay type: ADME; conditions: liver microsomes
[5] = target: Voltage-gated inwardly rectifying potassium channel KCNH2 (Homo sapiens, UniProt Q12809); assay: Displacement of [3H]dofetolide from human ERG channel in HEK293 cells; assay type: cell-based
Outline: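 Affinity for cardiac K+ channel determined by displacement of tritiated dofetolide in membrane homogenate from HEK-293 cells expressing hERG channel; reported as pKi.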

[6] = Elimination half life in Wistar rat at 1 mg/kg, iv; assay type: ADME, organism-based; design: dose 1 mg/kg, route intravenous; conditions: in vivo, read-out: beta t1/2 (converted)
Outline: as §1

[7] = system: Hepatocyte; assay: Intrinsic clearance in rat hepatocytes; assay type: ADME, cell-based, Liver
[8] = Volume of distribution at steady state in Wistar rat at 1 mg/kg, iv; assay type: ADME, organism-based; design: dose 1 mg/kg, route intravenous; conditions: in vivo, read-out: Vdss
Outline: as §1

[9] = system: Hepatocyte; assay: Intrinsic clearance in human hepatocytes; assay type: ADME, cell-based, Liver
[10] = organism: Homo sapiens; assay: Plasma protein binding in human; conditions: read-out: PPB (converted)
[11] = Permeability from apical to basolateral side of the human Caco-2 membrane; assay type: ADME, cell-based; conditions: read-out: permeability
[12] = Oral bioavailability in Wistar rat at 10 mg/kg; assay type: ADME, organism-based; conditions: in vivo
Outline: as §1

[13] = Permeability from basolateral to apical side of the human Caco-2 membrane; assay type: ADME, cell-based; conditions: read-out: permeability
[14] = target: 5-hydroxytryptamine receptor 6 (Homo sapiens, UniProt P50406); assay: Displacement of [3H]LSD from human 5HT6 receptor expressed in CHO cells
Chain of 5-hydroxytryptamine receptor 6 (P50406 whole entry): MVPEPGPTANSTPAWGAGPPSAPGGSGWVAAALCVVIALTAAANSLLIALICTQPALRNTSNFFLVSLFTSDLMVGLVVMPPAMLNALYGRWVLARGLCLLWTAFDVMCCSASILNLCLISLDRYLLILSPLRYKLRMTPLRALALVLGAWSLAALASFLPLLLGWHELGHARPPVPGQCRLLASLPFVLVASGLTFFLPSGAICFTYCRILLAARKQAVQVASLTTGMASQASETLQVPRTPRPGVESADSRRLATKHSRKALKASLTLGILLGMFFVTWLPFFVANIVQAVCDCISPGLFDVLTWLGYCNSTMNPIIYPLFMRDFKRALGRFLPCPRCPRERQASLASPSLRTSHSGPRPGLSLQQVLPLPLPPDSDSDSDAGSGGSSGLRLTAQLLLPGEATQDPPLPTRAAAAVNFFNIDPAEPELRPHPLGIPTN

Chain of Voltage-gated inwardly rectifying potassium channel KCNH2 (Q12809 whole entry): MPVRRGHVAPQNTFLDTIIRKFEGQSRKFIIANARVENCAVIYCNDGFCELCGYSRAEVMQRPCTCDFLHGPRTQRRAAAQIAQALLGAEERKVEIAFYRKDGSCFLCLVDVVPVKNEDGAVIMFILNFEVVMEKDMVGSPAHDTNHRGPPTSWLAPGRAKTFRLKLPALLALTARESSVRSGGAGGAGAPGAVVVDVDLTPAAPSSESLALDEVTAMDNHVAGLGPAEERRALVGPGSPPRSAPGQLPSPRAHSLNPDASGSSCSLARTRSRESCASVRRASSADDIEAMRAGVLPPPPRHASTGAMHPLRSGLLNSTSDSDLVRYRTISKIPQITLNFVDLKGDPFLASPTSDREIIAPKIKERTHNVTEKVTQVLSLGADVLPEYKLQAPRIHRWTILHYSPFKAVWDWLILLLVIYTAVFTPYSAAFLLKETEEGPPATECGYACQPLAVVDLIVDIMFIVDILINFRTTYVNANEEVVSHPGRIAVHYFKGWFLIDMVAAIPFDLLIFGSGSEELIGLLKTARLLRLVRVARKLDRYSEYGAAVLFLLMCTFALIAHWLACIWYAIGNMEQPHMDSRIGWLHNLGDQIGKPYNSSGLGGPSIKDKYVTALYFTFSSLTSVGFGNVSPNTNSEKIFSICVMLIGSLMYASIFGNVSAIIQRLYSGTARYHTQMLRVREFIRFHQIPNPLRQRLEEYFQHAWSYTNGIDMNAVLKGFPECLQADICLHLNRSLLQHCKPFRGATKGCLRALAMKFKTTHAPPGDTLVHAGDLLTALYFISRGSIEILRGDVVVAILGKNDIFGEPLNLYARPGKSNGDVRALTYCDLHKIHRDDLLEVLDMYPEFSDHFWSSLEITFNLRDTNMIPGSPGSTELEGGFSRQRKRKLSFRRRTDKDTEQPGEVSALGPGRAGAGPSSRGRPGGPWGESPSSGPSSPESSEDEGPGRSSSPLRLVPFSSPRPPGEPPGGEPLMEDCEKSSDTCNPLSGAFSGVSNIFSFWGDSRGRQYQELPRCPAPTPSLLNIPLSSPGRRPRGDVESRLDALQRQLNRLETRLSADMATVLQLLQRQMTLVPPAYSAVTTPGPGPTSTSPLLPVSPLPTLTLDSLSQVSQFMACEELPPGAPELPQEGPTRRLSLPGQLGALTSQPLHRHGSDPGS

Row | Ki [14] [nM] | SMILES | further results
1 |  | COc1ccc(S(=O)(=O)N2C[C@H](C(=O)N3CCCNCC3)c3ccccc32)c2ccccc12 | fraction unbound [1]: 0.029; clearance [2]: 16.5 mL/min/kg; microsomal CLint [3]: 105 µL/min/mg; microsomal CLint [4]: 69 µL/min/mg; Ki [5]: 1260 nM; half-life [6]: 1.9 h; CL [7]: 11 µL/min; Vd [8]: 1.9 L/kg; CL [9]: 7 µL/min; fraction unbound [10]: 0.006; Papp A→B [11]: < 2.2 ×10⁻⁶ cm/s; bioavailability [12]: 23.5%; Papp B→A [13]: 4.7 ×10⁻⁶ cm/s
2 | 79.4 | COc1ccc(S(=O)(=O)N2CC(C(=O)NCCCn3ccnc3)c3ccccc32)c2ccccc12 (racemic) | 
3 | 5.01 | CN1CCC(N(C)C(=O)C2CN(S(=O)(=O)c3cccc4c(Cl)cccc34)c3ccccc32)CC1 (racemic) | 
4 | 31.6 | CN1CCC(N(C)C(=O)C2CN(S(=O)(=O)c3cccc4ccccc34)c3ccccc32)CC1 (racemic) | 
5 | 126 | CN1CCC(N(C)C(=O)C2CN(S(=O)(=O)c3cccc4nsnc34)c3ccccc32)CC1 (racemic) | 
6 | 63.1 | Cc1c(S(=O)(=O)N2CC(C(=O)N(C)C3CCN(C)CC3)c3ccccc32)sc2ccc(Cl)cc12 (racemic) | 
7 | 316 | CN1CCC(N(C)C(=O)C2CN(S(=O)(=O)c3cccs3)c3ccccc32)CC1 (racemic) | 
8 | 316 | CN1CCC(N(C)C(=O)C2CN(S(=O)(=O)c3ccccc3)c3ccccc32)CC1 (racemic) | 
9 | 7.94 | COc1ccc(S(=O)(=O)N2CC(C(=O)N(C)C3CCN(C)CC3)c3ccccc32)c2ccccc12 (racemic) | 
10 | 31.6 | COc1ccc(S(=O)(=O)N2CC(C(=O)NCCCN3CCOCC3)c3ccccc32)c2ccccc12 (racemic) | 
11 | 25.1 | CN1CCC(N(C)C(=O)C2CN(S(=O)(=O)c3cccc(C(F)(F)F)c3)c3ccccc32)CC1 (racemic) | 
12 | 100 | COc1ccc(S(=O)(=O)N2CC(C(=O)N(C)C3CCN(C)CC3)c3ccccc32)c(C)c1C (racemic) | 
13 | 25.1 | CN1CCC(N(C)C(=O)C2CN(S(=O)(=O)c3ccc(C(F)(F)F)cc3)c3ccccc32)CC1 (racemic) | 
14 | 100 | COc1cc(C)c(S(=O)(=O)N2CC(C(=O)N(C)C3CCN(C)CC3)c3ccccc32)c(C)c1C (racemic) | 
15 | 1.26 | COc1ccc(S(=O)(=O)N2CC(C(=O)N3CCCNCC3)c3ccccc32)c2ccccc12 (racemic) | 
16 | 20 | CCN(CC)CCNC(=O)C1CN(S(=O)(=O)c2ccc(OC)c3ccccc23)c2ccccc21 (racemic) | 
17 | 79.4 | CCN(CC)CCCNC(=O)C1CN(S(=O)(=O)c2ccc(OC)c3ccccc23)c2ccccc21 (racemic) | 
18 | 126 | CN1CCC(N(C)C(=O)C2CN(S(=O)(=O)c3ccc(-c4ccccc4)cc3)c3ccccc32)CC1 (racemic) | 
19 | 31.6 | CN1CCC(N(C)C(=O)C2CN(S(=O)(=O)c3cccc(-c4ccccc4)c3)c3ccccc32)CC1 (racemic) | 
20 | 63.1 | COc1cccc(N2CCN(C(=O)C3CN(S(=O)(=O)c4ccc(OC)c5ccccc45)c4ccccc43)CC2)c1 (racemic) | 
21 | 25.1 | CN1CCC(N(C)C(=O)C2CN(S(=O)(=O)c3ccc4ccccc4c3)c3ccccc32)CC1 (racemic) | 
22 | 50.1 | CN1CCC(N(C)C(=O)C2CN(S(=O)(=O)c3ccc4c(c3)OCCO4)c3ccccc32)CC1 (racemic) | 
23 | 316 | Cc1cnc2c(S(=O)(=O)N3CC(C(=O)N(C)C4CCN(C)CC4)c4ccccc43)cccc2c1 (racemic) | 
24 | 158 | COc1ccc(S(=O)(=O)N2CC(C(=O)N3CC(N)C3)c3ccccc32)c2ccccc12 (racemic) | 
25 | 79.4 | COc1ccc(S(=O)(=O)N2CC(C(=O)N3CC(CN)C3)c3ccccc32)c2ccccc12 (racemic) | 
26 | 7.94 | COc1ccc(S(=O)(=O)N2CC(C(=O)N3CCNCC3)c3ccccc32)c2ccccc12 (racemic) | 
27 | 25.1 | COc1ccc(S(=O)(=O)N2CC(C(=O)NC3CCN(C)CC3)c3ccccc32)c2ccccc12 (racemic) | 
28 | 50.1 | COc1ccc(S(=O)(=O)N2CC(C(=O)NC3CCN(Cc4ccccc4)CC3)c3ccccc32)c2ccccc12 (racemic) | 
29 | 20 | CN1CCC(N(C)C(=O)C2CN(S(=O)(=O)c3ccc(OC(F)(F)F)cc3)c3ccccc32)CC1 (racemic) | 

Row | SMILES | Ki [14] [nM] | further results
30 | COc1ccc(S(=O)(=O)N2CC(C(=O)NC3CC4CCC(C3)N4C)c3ccccc32)c2ccccc12 (racemic) | 31.6 | 
